Compound activity: PubChem, several laboratories
ABCB1 block = inhibitors of human ABCB1 transporter, ABCG2 counter-screen; CCRF-Adr cells, JC-1 efflux, flow cytometry; inhibition, % at 6.6 µM; actives 0.067% (n = 190,000); in the data active = inhibition above about 40%;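 also: higher value means more JC-1 retained so stronger ABCB1 efflux block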
RAM network inh = yeast RAM network inhibition; S. cerevisiae dse1pr::URA3 reporter, 5-FOA growth OD615, 2 d; analog-sensitive cbk1-as2 kinase mutant strain; inhibition, % at 50 µM; actives 1.8% (n = 190,000); AID 868;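 active = inhibition above a set limit, 3 SD over mean compound inhibition, cut at about 8.4% in these data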;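 also: inhibition rescues growth on 5-FOA so higher OD means more RAM inhibition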
WT yeast gro inh = growth inhibition of WT yeast, mitochondrial fusion screen; mitochondrial fusion phenotypic screen, WT strain; AID 1362; inhibition, % at 10 µM; actives 2.1% (n = 190,000); in the data active = inhibition above about 58%; tested in S. cerevisiae
ABCG2 block = human ABCG2 inhibition, ABCB1 as counter-screen. IgMXP3 cells, JC-1 efflux, flow cytometry. AID 1325. actives 0.1% (n = 190,000). inhibition, % at 6.6 µM. Q9UNQ0;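 active = inhibition above 80%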
Target sequence (Q9UNQ0 whole entry, looked up): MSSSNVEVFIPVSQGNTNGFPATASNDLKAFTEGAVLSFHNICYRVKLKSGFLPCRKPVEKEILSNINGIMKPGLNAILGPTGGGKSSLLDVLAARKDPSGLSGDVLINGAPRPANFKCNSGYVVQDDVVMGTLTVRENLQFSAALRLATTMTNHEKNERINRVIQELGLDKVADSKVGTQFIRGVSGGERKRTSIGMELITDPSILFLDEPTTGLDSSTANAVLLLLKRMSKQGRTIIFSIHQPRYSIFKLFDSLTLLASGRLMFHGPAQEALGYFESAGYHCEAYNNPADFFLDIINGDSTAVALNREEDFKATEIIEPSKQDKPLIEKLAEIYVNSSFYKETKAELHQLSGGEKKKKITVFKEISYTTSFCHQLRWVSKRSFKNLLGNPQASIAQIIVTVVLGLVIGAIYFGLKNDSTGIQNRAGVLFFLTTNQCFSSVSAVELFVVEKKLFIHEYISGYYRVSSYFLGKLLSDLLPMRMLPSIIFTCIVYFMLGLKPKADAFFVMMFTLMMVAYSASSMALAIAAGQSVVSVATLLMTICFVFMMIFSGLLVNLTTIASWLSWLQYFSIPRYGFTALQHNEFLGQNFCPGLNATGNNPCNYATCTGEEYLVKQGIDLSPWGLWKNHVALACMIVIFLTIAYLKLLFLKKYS
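Times: 10 min at 25 °C | Test system: Two drug-resistant human cell lines, ABCG2 and ABCB1 | Quantity: 3 million cells/mL final, two lines in 1:1 ratio | Signal: Flow cytometry, 530 nm JC-1 signal | Dosing: Compound at 6.6 µM | Controls: Nicardipine and DMSO wells | Reagent: JC-1 as fluorescent efflux pump substrate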
Lmaj promast = reduces viability of Leishmania major promastigotes; actives 9% (n = 200,000); inhibition, % at 10 µM; resazurin fluorescence viability; in the data active = inhibition above about 50%;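 also: promastigotes grown with compound for 44 hours at 28 °C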
Numbers stand for hits; – = inactive. Shown are actives, neighbours in structure and some others; about 12% of the full set was active somewhere.

SMILES	ABCB1 block	RAM network inh	WT yeast gro inh	ABCG2 block	Lmaj promast
N#CC(C#N)=C1NC2(CCCC2)Cc2ccccc21	–	–	–	–	85
CC(=O)NC(Cc1ccc(F)cc1)C(=O)NC1CCN(c2ncccc2[N+](=O)[O-])CC1 (stereo not drawn)	–	–	–	–	–
COc1ccc(-c2nc3ccccc3n2OCC(=O)O)cc1	–	–	–	–	–
COc1cccc(CN2CCC(N(CCc3ccccc3)Cc3ccccc3)CC2)c1OC	–	–	–	–	99
Cc1sc(N/N=C/c2cccs2)nc1-c1ccccc1	–	–	–	–	–
CC1CN(CC(O)COc2ccccc2C(C)(C)C)CC(C)O1 (stereo not drawn)	–	–	–	–	92.3
Cc1cc(C)nc(NS(=O)(=O)c2ccc(NC(=O)CN3C(=O)C4CC=CCC4C3=O)cc2)n1 (stereo not drawn)	–	–	–	–	–
COc1ccc(SCC(=O)Nc2ccc(N3CCN(C)CC3)c(F)c2)cc1	–	–	–	–	94
CCN(CC)S(=O)(=O)c1cccc(C(=O)Nc2cc(C)cc(C)c2)c1	–	8.5	–	–	–
Cc1ccc2cc(CCNC(=O)c3cccc([N+](=O)[O-])c3)c(=O)[nH]c2c1C	–	–	–	–	–
CC(NC(=O)COc1ccccc1F)C1CC2CCC1C2 (stereo not drawn)	–	–	–	–	–
COc1cccc(C2CC(c3ccc(Br)cc3)=NN2C(=O)c2ccncc2)c1OC (stereo not drawn)	–	–	–	–	61
O=C(Nc1ccc2c(c1)N(Cc1ccccc1)C(=O)c1ccccc1S2)NC1CC1	–	–	–	–	91.8
Cn1c(SCC(=O)NCc2ccco2)nnc1-c1c[nH]c2ccccc12	–	–	–	–	–
CC(C)C(c1nnnn1Cc1ccc(F)cc1)N1CCN(C2CCCC2)CC1 (stereo not drawn)	–	–	–	–	–
CN(C)CCCNc1ccc(-c2nn(C)c(=O)c3ccccc23)cc1[N+](=O)[O-]	–	–	–	–	100
CCOP(=O)(OCC)C(NC(=O)c1cccs1)C(F)(F)F (stereo not drawn)	–	–	–	–	–
COc1ccc(CCN(Cc2nc3ccccc3c(=O)[nH]2)C(=O)C2CC2)cc1	–	–	–	–	–
CCOc1ccc(NS(=O)(=O)c2cc(NC(=O)c3cccc(C)c3)ccc2Cl)cc1	–	–	–	–	99.2
O=C(NC1(C(=O)NC2CCCCC2)CCCCC1)c1ccc2c(c1)OCO2	–	–	–	–	93
CC1CC(C)CN(CC(C)(C)NS(=O)(=O)c2ccc(Cl)cc2)C1 (stereo not drawn)	–	–	–	–	95.2
COc1cccc(C(c2nnnn2CCc2ccccc2)N2CCN(c3ccccc3)CC2)c1OC (stereo not drawn)	–	–	–	–	54.5
Cc1ccnc(SCc2cc(=O)c(OC(=O)c3ccc(S(=O)(=O)N(C)C)cc3)co2)n1	–	–	–	–	–
O=C1c2ccccc2NC(c2ccc(O)cc2)N1/N=C/c1ccc(O)cc1 (stereo not drawn)	–	–	–	–	67.4
Cc1ccc(NC(=O)C(C)OC(=O)CCNS(=O)(=O)c2ccc(C)cc2)cc1 (stereo not drawn)	–	–	–	–	–
SMILES	ABCB1 block	RAM network inh	WT yeast gro inh	ABCG2 block	Lmaj promast
CCOC(=O)N(C)OC(=O)Nc1ccc(Cl)c(Cl)c1	–	–	62	–	–
Cc1cc(C)cc(N=c2c([N+](=O)[O-])nn(-c3ccc(Cl)cc3)n2O)c1	–	–	–	–	94.8
Cc1ccc(S(=O)(=O)Nc2ccccc2CNc2ccccn2)cc1	–	–	–	–	59
COc1cccc(/C=C/C(=O)Nc2ccc3nc4n(c(=O)c3c2)CCCC4)c1OC	–	–	–	–	–
Cc1c(F)cccc1NS(=O)(=O)c1ccc(OCCNS(C)(=O)=O)cc1	–	–	–	–	–
CSc1ccc(/C=C(\C#N)C(=O)NC2CCCCC2C)cc1 (stereo not drawn)	–	–	–	–	55.3
CSc1nc2ccc(NS(=O)(=O)c3ccc4c(c3)OCCO4)cc2s1	–	–	–	–	–
CCNC(=O)NCCNC(=O)c1cc(OCC(F)(F)F)ccc1OCC(F)(F)F	–	–	–	–	–
NC(=O)c1ccc(NC(=O)CSC2=Nc3ccccc3C3CC=NN23)cc1 (stereo not drawn)	–	–	–	–	–
COc1ccccc1NC(=O)NCC(c1ccco1)N1CCCCC1 (stereo not drawn)	–	–	–	–	–
C=CC[n+]1c(-c2ccc(Cl)cc2Cl)csc1Nc1c(C)n(C)n(-c2ccccc2)c1=O	–	–	–	–	–
O=C(Cc1ccccc1)Nc1ccccc1C(=O)N1CCCCCC1	–	–	–	–	–
CCSC1=NC2(CCCCC2)Nc2sc3c(c21)CCCC3	–	–	–	–	100.2
Fc1ccc(Cn2nnnc2CN2CCN(C3CCCCC3)CC2)cc1	–	–	–	–	86.1
O=C(Oc1cccc2cccnc12)c1cccs1	–	–	–	–	99.6
CCC(CO)NC1=CC(=O)CCC1 (stereo not drawn)	–	–	–	–	–
COc1cc(CNCCc2ccccc2)ccc1OCc1ccc(Cl)nc1	–	–	–	–	100
Cc1cc2c(cc(C(=O)OC(C(=O)NCc3ccco3)C(C)C)n2C)o1 (stereo not drawn)	–	–	–	–	99.3
Fc1ccc(Nc2nc(-c3ccncc3)nc3ccccc23)cc1F	–	–	–	–	81.0
O=C(c1ccc(Cl)c(S(=O)(=O)N2CCc3ccccc3C2)c1)N1CCN(c2ccccc2)CC1	–	–	–	–	–
Cc1ccc(NC(=O)Nc2cccc(Cl)c2)c(C(=O)O)c1	–	–	–	–	–
CC(C)CCN1CCN(Cc2cnc(-c3ccccc3)s2)CC1CCO (stereo not drawn)	–	–	–	–	88
Cc1cc2ccccn2c1C(C[N+](=O)[O-])c1ccc(N(C)C)cc1 (stereo not drawn)	–	–	–	–	88.6
Cc1cc(C)cc(N(CC(=O)Nc2ccccc2)C2=NC3CS(=O)(=O)CC3S2)c1 (stereo not drawn)	–	–	–	–	64.4
C/C(=N\NC(=O)c1c[nH]c2ccccc12)c1ccc2c(c1)OCO2	–	–	–	–	–
